Measured values: ChEMBL document CHEMBL1139442, “Pyrrolobenzimidazoles linked to heterocycles and peptides. Design of DNA base pair specific phosphate hydrolyzing agents and novel cytotoxic agents” (2004)

What was measured:
[1] = test system: Panel melanoma (Carcinoma cell lines); assay: Cytotoxic activity against human melanoma cell lines was determined; format: functional; set-up: unit not given here
In short: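 Tested in the NCI In Vitro Cell Line Screening Project, 60 human tumour lines. Cytotoxic read-out is LC50, the concentration giving 50% cell kill.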

[2] = test system: Panel melanoma (Carcinoma cell lines); assay: Cytostatic activity against human melanoma cell lines was determined; format: functional
In short: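 Tested in the NCI In Vitro Cell Line Screening Project, 60 human tumour lines. Cytostatic read-outs are GI50 (50% growth inhibition) and TGI (total growth inhibition).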

[3] = target: NAD(P)H dehydrogenase [quinone] 1 (Homo sapiens) (UniProt P15559); assay: Substrate specificity for human DT-diaphorase was determined
Chain of NAD(P)H dehydrogenase [quinone] 1 (Homo sapiens) (P15559 whole entry): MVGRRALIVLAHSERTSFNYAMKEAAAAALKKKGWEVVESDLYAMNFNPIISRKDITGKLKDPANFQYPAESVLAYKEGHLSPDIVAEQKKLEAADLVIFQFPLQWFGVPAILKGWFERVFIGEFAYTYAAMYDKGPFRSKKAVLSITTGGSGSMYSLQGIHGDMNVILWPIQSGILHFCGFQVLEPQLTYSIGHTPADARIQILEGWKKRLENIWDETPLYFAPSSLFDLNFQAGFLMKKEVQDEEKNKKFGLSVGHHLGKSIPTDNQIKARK

[4] = test system: Nucleic Acid; assay: DNA alkylation ability was determined; format: functional; conditions: Bos taurus
In short: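 Bulk alkylation of calf thymus DNA. Drug (0.004 mmol) in DMSO was added, sealed and degassed under argon. The mix was reduced by H2 purge over Pd/C until colourless, argon-purged, then held at 30 °C for 24 h. After catalyst removal, DNA was ethanol/ammonium acetate precipitated at −20 °C for 16 h, pelleted, redissolved and reprecipitated.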

SMILES | LC50 [1] | log GI50 range [2] | log TGI range [2] | k cat/Km [3] [M⁻¹ s⁻¹] | DNA alkylation [4] [%]
CC1=C(N2CC2)C(=O)c2nc3n(c2C1=O)CC[C@@H]3NC(=O)[C@@H](Cc1ccccc1)NC(=O)[C@H](N)Cc1ccccc1 | 4 | 2.42 | 4 | – | –
CC1=C(N2CC2)C(=O)c2nc3n(c2C1=O)CCC3NC(=O)c1ccncc1 (stereo not given) | 2.35 | 1.96 | 2.5 | 0.00033 | 79
CC1=C(N2CC2)C(=O)c2nc3n(c2C1=O)CCC3N (stereo not given) | – | – | – | – | 100
CC1=C(N2CC2)C(=O)c2nc3n(c2C1=O)CCC3NC(=O)c1ccnc2ccccc12 (stereo not given) | – | – | – | – | 10
CC1=C(N2CC2)C(=O)c2nc3n(c2C1=O)CC[C@@H]3NC(=O)C1CCCN1 (stereo not given in full) | 2.27 | 3.34 | 2.8 | – | –
CC1=C(N2CC2)C(=O)c2nc3n(c2C1=O)CCC3NC(=O)Cc1ccncc1 (stereo not given) | – | – | – | – | 35
CCCCC(=O)NC1CCn2c1nc1c2C(=O)C(C)=C(N2CC2)C1=O (stereo not given) | – | – | – | – | 9
CC1=C(N2CC2)C(=O)c2nc3n(c2C1=O)CC[C@@H]3NC(=O)[C@H](N)Cc1ccccc1 | 4 | 1.69 | 4 | – | –
CC1=C(N2CC2)C(=O)c2nc3n(c2C1=O)CCC3NC(=O)c1cccnc1 (stereo not given) | – | – | – | – | 20
CCC(=O)NC1CCn2c1nc1c2C(=O)C(C)=C(N2CC2)C1=O (stereo not given) | – | – | – | – | 0
